Assay results as given in ChEMBL document CHEMBL1144568, “Synthesis of novel potent hepatitis C virus NS3 protease inhibitors: discovery of 4-hydroxy-cyclopent-2-ene-1,2-dicarboxylic acid as a N-acyl-L-hydroxyproline bioisostere” (Bioorg Med Chem, 2007).

Experiment: Inhibition of full length HCV NS3/4A protease
Set-up: species or system Hepacivirus hominis
Summary of the method: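 30 min room-temperature preincubation with inhibitor, then FRET substrate RET S1 at 2 µM final. Activity followed continuously 20 min (ex 355/em 500 nm); IC50 by non-linear fit, Ki derived from IC50.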

| Ki | SMILES |
| --- | --- |
| > 2000 nM | CCC[C@H](NC(=O)[C@H]1C[C@H](Oc2cc(-c3ccccc3)nc3cc(OC)ccc23)C=C1C(=O)N[C@H](C(=O)N[C@H](C(=O)OC)C1CCCCC1)C(C)(C)C)C(=O)O |
| 1.3 nM | C=C[C@@H]1C[C@]1(NC(=O)[C@@H]1C[C@@H](Oc2cc(-c3ccccc3)nc3cc(OC)ccc23)C=C1C(=O)N[C@H](C(=O)N[C@H](C(=O)NC)C1CCCCC1)C(C)(C)C)C(=O)O |
| > 2000 nM | C=C[C@@H]1C[C@]1(NC(=O)C1CC(Oc2cc(-c3ccccc3)nc3cc(OC)ccc23)C=C1C(=O)N[C@H](C(=O)N[C@H](C(=O)OC)C1CCCCC1)C(C)(C)C)C(=O)OC(C)(C)C (some centres undefined) |
| > 2000 nM | CC[C@H](NC(=O)[C@@H]1C[C@@H](Oc2cc(-c3ccccc3)nc3cc(OC)ccc23)C=C1C(=O)N[C@@H](C(=O)N[C@@H](C(=O)OC)C1CCCCC1)C(C)C)C(=O)O |
| 30 nM | CCC[C@H](NC(=O)[C@@H]1C[C@@H](Oc2cc(-c3ccccc3)nc3cc(OC)ccc23)C=C1C(=O)N[C@H](C(=O)N[C@H](C(=O)OC)C1CCCCC1)C(C)(C)C)C(=O)O |
| > 5000 nM | C=C[C@@H]1C[C@]1(NC(=O)C1CC(Oc2cc(-c3ccccc3)nc3cc(OC)ccc23)C=C1C(=O)N[C@H](C(=O)N(C)[C@H](C(=O)NC)C1CCCCC1)C(C)(C)C)C(=O)O (some centres undefined) |
| 16 nM | C=C[C@@H]1C[C@]1(NC(=O)[C@@H]1C[C@@H](Oc2cc(-c3ccccc3)nc3cc(OC)ccc23)C[C@H]1C(=O)N[C@H](C(=O)N[C@H](C(=O)NC)C1CCCCC1)C(C)(C)C)C(=O)O |
| 108 nM | C=C[C@@H]1C[C@]1(NC(=O)[C@H]1C[C@H](Oc2cc(-c3ccccc3)nc3cc(OC)ccc23)C=C1C(=O)N[C@H](C(=O)N[C@H](C(=O)OC)C1CCCCC1)C(C)(C)C)C(=O)O |
| 1.1 nM | C=C[C@@H]1C[C@]1(NC(=O)[C@@H]1C[C@@H](Oc2cc(-c3ccccc3)nc3cc(OC)ccc23)C=C1C(=O)N[C@H](C(=O)N[C@H](C(=O)OC)C1CCCCC1)C(C)(C)C)C(=O)O |
| 523 nM | CC[C@H](NC(=O)C1CC(Oc2cc(-c3ccccc3)nc3cc(OC)ccc23)C=C1C(=O)N[C@H](C(=O)N[C@H](C(=O)OC)C1CCCCC1)C(C)C)C(=O)O (some centres undefined) |
| 503 nM | CC[C@H](NC(=O)C1CC(Oc2cc(-c3ccccc3)nc3cc(OC)ccc23)C=C1C(=O)N[C@H](C(=O)N[C@H](C(=O)OC)C1CCCCC1)C(C)(C)C)C(=O)O (some centres undefined) |
| 2560 nM | CCC[C@H](NC(=O)[C@H]1C[C@H](Oc2cc(-c3ccccc3)nc3cc(OC)ccc23)C=C1C(=O)N[C@H](C(=O)N[C@H](C(=O)OC)C1CCCCC1)C(C)C)C(=O)O |
| 280 nM | CC[C@H](NC(=O)C1CC(Oc2cc(-c3ccccc3)nc3cc(OC)ccc23)C=C1C(=O)N[C@H](C(=O)N[C@H](C(=O)NC)C1CCCCC1)C(C)(C)C)C(=O)O (some centres undefined) |
| > 2000 nM | C=C[C@@H]1C[C@]1(NC(=O)C1CC(Oc2cc(-c3ccccc3)nc3cc(OC)ccc23)C=C1C(=O)N[C@H](C(=O)N[C@H](C(=O)NC)C1CCCCC1)C(C)(C)C)C(=O)OC(C)(C)C (some centres undefined) |
| 23 nM | C=C[C@@H]1C[C@]1(NC(=O)[C@H]1C[C@H](Oc2cc(-c3ccccc3)nc3cc(OC)ccc23)C=C1C(=O)N[C@H](C(=O)N[C@H](C(=O)NC)C1CCCCC1)C(C)(C)C)C(=O)O |
| 102 nM | CCC[C@H](NC(=O)[C@@H]1C[C@@H](Oc2cc(-c3ccccc3)nc3cc(OC)ccc23)C=C1C(=O)N[C@H](C(=O)N[C@H](C(=O)OC)C1CCCCC1)C(C)C)C(=O)O |
| 67 nM | CCC[C@H](NC(=O)C1CC(Oc2cc(-c3ccccc3)nc3cc(OC)ccc23)C=C1C(=O)N[C@H](C(=O)N[C@H](C(=O)NC)C1CCCCC1)C(C)(C)C)C(=O)O (some centres undefined) |
| 24 nM | C=C[C@@H]1C[C@]1(NC(=O)C1CC(Oc2cc(-c3ccccc3)nc3cc(OC)ccc23)C=C1C(=O)N[C@H](C(=O)N[C@H](C(=O)OC)C1CCCCC1)C(C)C)C(=O)O (some centres undefined) |
| > 2000 nM | CC[C@H](NC(=O)C1CC(Oc2cc(-c3ccccc3)nc3cc(OC)ccc23)C=C1C(=O)N[C@H](C(=O)OC)C(C)C)C(=O)O (some centres undefined) |
